Experimental data as given in ChEMBL document CHEMBL1121524, “Studies of hypolipidemic agents. 1. Synthesis and hypolipidemic activities of alkoxycinnamic acid derivatives” (1980).

Tests used:
[1] = organism: Rattus norvegicus; experiment: Tested for the hypolipidemic activity, expressed as percent decrease in Triglyceride in rat, at dosage of 100 mg for 6 days by Ryan and Rasho method; format: functional
How it was run: (§1)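 Male Sprague-Dawley rats, 4 weeks old, kept on CE-2 chow for at least 1 week, then grouped (generally five per group). Compound was mixed into CE-2 powder and fed ad libitum for the stated period; controls received plain CE-2 powder. Diet level is given as mg/100 g (mg%), about equal to mg/kg/day. Total serum triglyceride was measured by the Ryan and Rasho method and reported as percent depression versus control group mean. Significance was p < 0.05.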

[2] = organism: Rattus norvegicus; experiment: Tested for the hypolipidemic activity, expressed as percent decrease in serum cholesterol in rat, at dosage of 100 mg for 6 days by Zak et al method; format: functional
How it was run: as §1, with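 “cholesterol” for “triglyceride”, “Zak et al.” for “Ryan and Rasho”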

[3] = organism: Rattus norvegicus; experiment: Hypolipidemic activity expressed as percentage decrease in triglyceride in rat, at dosage of 50 mg for 7 days; format: functional; how it was run: as §1
[4] = organism: Rattus norvegicus; experiment: tested for the hypolipidemic activity, expressed as percent decrease in Triglyceride in rat, at dosage of 20 mg for 7 days by Ryan and Rasho method; format: functional; how it was run: as §1
[5] = organism: Rattus norvegicus; experiment: Tested for the hypolipidemic activity, expressed as percent decrease in serum cholesterol in rat, at dosage of 50 mg for 7 days; format: functional
How it was run: as §1, with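 “cholesterol” for “triglyceride”, “Zak et al.” for “Ryan and Rasho”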

[6] = organism: Rattus norvegicus; experiment: tested for the hypolipidemic activity, expressed as percent decrease in serum cholesterol in rat, at dosage of 10 mg for 7 days by Zak et al method; format: functional
How it was run: as §1, with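 “cholesterol” for “triglyceride”, “Zak et al.” for “Ryan and Rasho”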

[7] = organism: Rattus norvegicus; experiment: tested for the hypolipidemic activity, expressed as percent decrease in Triglyceride in rat, at dosage of 10 mg for 7 days by Ryan and Rasho method; format: functional; how it was run: as §1
[8] = organism: Rattus norvegicus; experiment: Tested for the hypolipidemic activity, expressed as percent decrease in serum cholesterol in rat, at dosage of 20 mg for 7 days by Zak et al method; format: functional
How it was run: as §1, with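 “cholesterol” for “triglyceride”, “Zak et al.” for “Ryan and Rasho”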

[9] = test system: Rattus norvegicus; experiment: In vivo hypolipidemic activity, expressed as percent decrease in serum triglyceride in rat, at dosage of 20 mg for 7 days.
[10] = organism: Rattus norvegicus; experiment: Tested for the hypolipidemic activity, expressed as percent decrease in Triglyceride in rat, at dosage of 100 mg for 3 days by Ryan and Rasho method; format: functional; how it was run: as §1
[11] = organism: Rattus norvegicus; experiment: Tested for the hypolipidemic activity, expressed as percent decrease in serum cholesterol in rat, at dosage of 100 mg for 3 days by Zak et al method; format: functional
How it was run: as §1, with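 “cholesterol” for “triglyceride”, “Zak et al.” for “Ryan and Rasho”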

[12] = test system: Rattus norvegicus; experiment: In vivo hypolipidemic activity, expressed as percent decrease in serum cholesterol in rat, at dosage of 20 mg for 7 days.; format: functional
How it was run: as §1, with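 “cholesterol” for “triglyceride”, “Zak et al.” for “Ryan and Rasho”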

[13] = organism: Rattus norvegicus; experiment: Tested for the hypolipidemic activity, expressed as percent decrease in serum cholesterol in rat, at dosage of 75.8 mg for 7 days by Zak et al method; format: functional
How it was run: as §1, with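 “cholesterol” for “triglyceride”, “Zak et al.” for “Ryan and Rasho”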

[14] = organism: Rattus norvegicus; experiment: tested for the hypolipidemic activity, expressed as percent decrease in Triglyceride in rat, at dosage of 75.8 mg for 7 days by Ryan and Rasho method; format: functional; how it was run: as §1
[15] = organism: Rattus norvegicus; experiment: Hypolipidemic activity, expressed as percent decrease in serum cholesterol in rat, at dosage of 100 mg for 7 days by Zak et al method; format: functional
How it was run: as §1, with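 “cholesterol” for “triglyceride”, “Zak et al.” for “Ryan and Rasho”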

[16] = test system: Rattus norvegicus; experiment: In vivo hypolipidemic activity, expressed as percent decrease in Triglyceride in rat, at dosage of 100 mg for 7 days.; format: functional; how it was run: as §1
[17] = organism: Rattus norvegicus; experiment: tested for the hypolipidemic activity, expressed as percent decrease in Triglyceride in rat, at dosage of 50 mg for 3 days by Ryan and Rasho method; format: functional; how it was run: as §1
[18] = organism: Rattus norvegicus; experiment: tested for the hypolipidemic activity, expressed as percent decrease in serum cholesterol in rat, at dosage of 50 mg for 3 days by Zak et al method; format: functional
How it was run: as §1, with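 “cholesterol” for “triglyceride”, “Zak et al.” for “Ryan and Rasho”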

[19] = organism: Rattus norvegicus; experiment: Tested for the hypolipidemic activity, expressed as percent decrease in Triglyceride in rat, at dosage of 10 mg for 7 days by Ryan and Rasho method; format: functional; how it was run: as §1
[20] = organism: Rattus norvegicus; experiment: Tested for the hypolipidemic activity, expressed as percent decrease in serum cholesterol in rat, at dosage of 10 mg for 7 days by Zak et al method; format: functional
How it was run: as §1, with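 “cholesterol” for “triglyceride”, “Zak et al.” for “Ryan and Rasho”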

[21] = organism: Rattus norvegicus; experiment: Tested for the hypolipidemic activity, expressed as percent decrease in serum cholesterol in rat, at dosage of 102 mg for 7 days by Zak et al method; format: functional
How it was run: as §1, with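 “cholesterol” for “triglyceride”, “Zak et al.” for “Ryan and Rasho”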

[22] = organism: Rattus norvegicus; experiment: Tested for the hypolipidemic activity, expressed as percent decrease in Triglyceride in rat, at dosage of 102 mg for 7 days by Ryan and Rasho method; format: functional; how it was run: as §1

| Structure (SMILES) | Decrease [3] [%] | Decrease [5] [%] | Decrease [9] [%] | Decrease [10] [%] | Decrease [11] [%] | Decrease [12] [%] | also measured |
| --- | --- | --- | --- | --- | --- | --- | --- |
| CCCCOc1ccc(/C=C/C(=O)OCC(O)CO)cc1 (configuration not stated) | – | – | – | – | – | – | Decrease [1]: 15%; Decrease [2]: 7% |
| COc1ccc(/C=C/C(=O)OCC(O)CO)cc1 (configuration not stated) | – | – | – | – | – | – | Decrease [1]: 31%; Decrease [2]: 4% |
| CCCCCCCCCCCCOc1ccc(/C=C(\C)C(=O)O)cc1 | 31 | 17 | – | – | – | – | Decrease [4]: 32%; Decrease [6]: 14%; Decrease [7]: 13%; Decrease [8]: 7% |
| CCCCCCCCCCCCCCCCOc1ccc(/C=C(\C)C(=O)OCC(O)CO)cc1 (configuration not stated) | 28 | 15 | 5 | 68 | 32 | 11 | – |
| CCCCCCCCCCCCCCCCOc1ccc(/C=C/C(=O)OCCOC(=O)/C=C/c2ccc(OCCCCCCCCCCCCCCCC)cc2)cc1 | – | – | – | -4 | 9 | – | – |
| C/C(=C\c1ccc(Oc2ccccc2)cc1)C(=O)OCC(O)CO (configuration not stated) | 4 | 14 | -1 | – | – | 7 | – |
| C/C(=C\c1ccc(Oc2ccccc2)cc1)C(=O)OCCCl | -6 | 14 | 22 | – | – | 15 | – |
| C/C(=C\c1ccccc1)C(=O)OCC(O)CO (configuration not stated) | – | – | – | 22 | 10 | – | – |
| CCCCCCCCCCCCCCCC(=O)OCC(O)COC(=O)/C(C)=C/c1ccc(OCCCCCCCCCCCCCC)cc1 (configuration not stated) | – | – | – | – | – | – | Decrease [13]: 3%; Decrease [14]: -19% |
| CCCCCCCCCCCCCCOc1ccc(/C=C(\C)C(=O)O)cc1 | 26 | 17 | 38 | – | – | 12 | Decrease [15]: 16%; Decrease [16]: 45% |
| CCCCOc1ccc(/C=C/C(=O)OCCN2CCOCC2)cc1.Cl | – | – | – | -32 | -9 | – | – |
| CCCCCCCCCCCCCCCCOc1ccc(/C=C(\C)C(=O)OCCCl)cc1 | – | – | 5 | 48 | 24 | 20 | Decrease [17]: 26%; Decrease [18]: 20% |
| CCCCCCCCCCCCCCCCOc1ccc(/C=C(\C)C(=O)OCCCCl)cc1 | – | – | – | 25 | 17 | – | – |
| C=C(C)C(=O)OCCOC(=O)/C=C/c1ccc(Oc2ccccc2)cc1 | – | – | – | -15 | 14 | – | – |
| O=C(O)/C=C/c1ccc(Oc2ccccc2)cc1 | 34 | 15 | 14 | – | – | 14 | – |
| CCCCCCCCCCCCCCCCOc1ccc(/C=C/C(=O)OCCCOC(=O)/C=C/c2ccc(OCCCCCCCCCCCCCCCC)cc2)cc1 | – | – | – | -2 | 8 | – | – |
| CCCCCCCCCCCCCCCCOc1ccc(/C=C/C(=O)OCCO)cc1 | – | – | 26 | – | – | 18 | Decrease [15]: 24%; Decrease [16]: 57% |
| O=C(/C=C/c1ccc(Oc2ccccc2)cc1)OCCCCl | – | – | -2 | – | – | 17 | Decrease [19]: 13%; Decrease [20]: 4%; Decrease [1]: 54%; Decrease [2]: 32% |
| CCCCCCCCCCCCOc1ccc(/C=C(\C)C(=O)OCC(O)CO)cc1 (configuration not stated) | 53 | 26 | 33 | – | – | 16 | Decrease [6]: 9%; Decrease [7]: 10% |
| CCCCCCCCCCCCCCCC(=O)OCC(COC(=O)/C(C)=C/c1ccc(OCCCCCCCCCCCCCC)cc1)OC(=O)CCCCCCCCCCCCCCC (configuration not stated) | – | – | – | – | – | – | Decrease [21]: 18%; Decrease [22]: 5% |
